One data set relates to duplex DNA (dA60.dT60). Nature of the data set: UV thermal denaturation of AT rich DNA duplex. As to conditions: 10 μM ligand, 1 μM duplex, 10 mM sodium cacodylate, 0.1 mM EDTA, 100 mM NaCl, pH 7.0. It is filed as binding.
Another data set concerns E. faecalis 29212. The experiment in a line: MIC by microbroth dilution. In kind it is cell-based. Particulars: Enterococcus faecalis, 29212, 24 h, read-out: MIC S6. The gist of the method: (§1)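 CLSI microbroth dilution in Mueller-Hinton broth. Log-phase cultures (37 °C, shaking) were pelleted and resuspended in 0.85% saline to OD625 0.1, giving final 5×10^5 CFU/mL. Triplicate wells were incubated 24 h at 37 °C and read at OD625. MIC is given as a range where no sharp growth inflection occurred.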

Data set [1] can be described thus: Cytotoxicity, sulforhodamine B assay. In kind it is cell-based. Particulars: human, DU-145 prostate cancer cells.
Data set [2] deals with E. coli DNA topoisomerase I (Escherichia coli, UniProt P06612). Nature of the data set: Inhibition assay against E. coli DNA topoisomerase I. As to conditions: gel titration, 6 nM enzyme. It is filed as biochemical.
The target of data set [3] is human DNA topoisomerase II (Homo sapiens, UniProt P11388). The experiment in a line: Inhibition assay against human DNA topoisomerase II. In kind it is biochemical. Particulars: 50 μM compound. Summed up:
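Relaxation of 200 ng supercoiled pBAD-GFPuv by 4 units human topoisomerase II. Compound final 5–50 μM (10 and 50 μM in gel panels). 30 min at 37 °C, stopped by phenol extraction. Run on 1% agarose without chloroquine and ethidium-stained. (−) supercoiled band was quantified as a fraction of all topoisomers.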

Data set [4] deals with T1, human DNA topoisomerase I (Homo sapiens, UniProt P11387).
T1 sequence (P11387 1-765): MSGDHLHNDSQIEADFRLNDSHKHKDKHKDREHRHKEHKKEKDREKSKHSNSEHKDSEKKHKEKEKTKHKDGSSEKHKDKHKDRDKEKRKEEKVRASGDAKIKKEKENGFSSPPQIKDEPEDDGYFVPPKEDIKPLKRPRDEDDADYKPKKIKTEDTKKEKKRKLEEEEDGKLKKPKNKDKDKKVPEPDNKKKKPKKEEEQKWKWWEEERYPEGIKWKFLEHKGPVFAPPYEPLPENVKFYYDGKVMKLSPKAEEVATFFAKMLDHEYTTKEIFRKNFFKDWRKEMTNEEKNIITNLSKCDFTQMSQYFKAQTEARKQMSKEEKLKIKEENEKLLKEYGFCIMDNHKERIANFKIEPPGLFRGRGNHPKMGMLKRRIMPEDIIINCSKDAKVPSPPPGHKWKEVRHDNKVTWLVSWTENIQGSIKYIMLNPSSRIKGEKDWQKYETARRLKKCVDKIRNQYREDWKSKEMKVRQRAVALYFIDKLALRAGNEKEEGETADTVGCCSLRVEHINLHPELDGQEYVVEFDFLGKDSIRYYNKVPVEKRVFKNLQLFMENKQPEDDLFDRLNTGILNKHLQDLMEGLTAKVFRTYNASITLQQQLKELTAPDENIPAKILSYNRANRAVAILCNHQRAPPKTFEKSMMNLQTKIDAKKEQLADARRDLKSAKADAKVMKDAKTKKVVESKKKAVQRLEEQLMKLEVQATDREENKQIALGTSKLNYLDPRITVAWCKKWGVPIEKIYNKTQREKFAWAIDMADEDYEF
Nature of the data set: Inhibition assay against human DNA topoisomerase I. In kind it is biochemical. As to conditions: 50 μM compound.

Another data set concerns the target E. coli DNA gyrase (Escherichia coli, UniProt P0AES4+P0AES6). Nature of the data set: Inhibition assay against E. coli DNA gyrase. It is filed as biochemical. As to conditions: 1 to 50 μM compound.
In another data set the test system is S. aureus 33591. The experiment in a line: MIC by microbroth dilution. Particulars: Staphylococcus aureus, 33591, 24 h, read-out: MIC S2. It is filed as cell-based. The gist of the method:
as §1

Data set [5] has as its system prostate cancer cell line DU-145. The experiment in a line: Cytotoxicity, sulforhodamine B assay. It is filed as cell-based. Particulars: DU-145, 48 h treatment, SRB.

≈ marks a conversion by molar mass, not a printed value.

The record followed here is article PMC4112416 (MedChemComm, 2014).

E. coli DNA topoisomerase I, sequence (P06612 whole entry): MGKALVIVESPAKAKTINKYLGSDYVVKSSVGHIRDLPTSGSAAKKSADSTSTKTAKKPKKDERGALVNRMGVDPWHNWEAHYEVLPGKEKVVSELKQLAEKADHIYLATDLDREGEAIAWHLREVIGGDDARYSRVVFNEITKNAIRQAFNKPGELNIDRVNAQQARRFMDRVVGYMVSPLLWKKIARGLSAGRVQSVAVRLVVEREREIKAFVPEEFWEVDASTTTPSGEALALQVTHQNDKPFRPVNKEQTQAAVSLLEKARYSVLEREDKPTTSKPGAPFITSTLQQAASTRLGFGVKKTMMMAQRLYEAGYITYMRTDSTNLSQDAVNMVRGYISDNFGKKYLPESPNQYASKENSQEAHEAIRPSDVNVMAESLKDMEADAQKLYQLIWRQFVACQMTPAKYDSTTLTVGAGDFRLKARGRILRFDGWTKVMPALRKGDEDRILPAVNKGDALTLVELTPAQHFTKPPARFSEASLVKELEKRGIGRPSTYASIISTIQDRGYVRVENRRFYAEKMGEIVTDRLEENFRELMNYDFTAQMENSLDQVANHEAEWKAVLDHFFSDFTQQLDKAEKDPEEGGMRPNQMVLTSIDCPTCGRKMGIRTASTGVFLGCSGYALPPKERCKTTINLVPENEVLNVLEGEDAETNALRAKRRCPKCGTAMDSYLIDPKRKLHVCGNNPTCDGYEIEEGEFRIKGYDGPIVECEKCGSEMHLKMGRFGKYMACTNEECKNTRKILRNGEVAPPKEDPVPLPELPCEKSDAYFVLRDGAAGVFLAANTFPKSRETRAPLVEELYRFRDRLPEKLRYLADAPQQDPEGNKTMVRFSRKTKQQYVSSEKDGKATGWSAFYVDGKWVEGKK
human DNA topoisomerase II, sequence (P11388 whole entry): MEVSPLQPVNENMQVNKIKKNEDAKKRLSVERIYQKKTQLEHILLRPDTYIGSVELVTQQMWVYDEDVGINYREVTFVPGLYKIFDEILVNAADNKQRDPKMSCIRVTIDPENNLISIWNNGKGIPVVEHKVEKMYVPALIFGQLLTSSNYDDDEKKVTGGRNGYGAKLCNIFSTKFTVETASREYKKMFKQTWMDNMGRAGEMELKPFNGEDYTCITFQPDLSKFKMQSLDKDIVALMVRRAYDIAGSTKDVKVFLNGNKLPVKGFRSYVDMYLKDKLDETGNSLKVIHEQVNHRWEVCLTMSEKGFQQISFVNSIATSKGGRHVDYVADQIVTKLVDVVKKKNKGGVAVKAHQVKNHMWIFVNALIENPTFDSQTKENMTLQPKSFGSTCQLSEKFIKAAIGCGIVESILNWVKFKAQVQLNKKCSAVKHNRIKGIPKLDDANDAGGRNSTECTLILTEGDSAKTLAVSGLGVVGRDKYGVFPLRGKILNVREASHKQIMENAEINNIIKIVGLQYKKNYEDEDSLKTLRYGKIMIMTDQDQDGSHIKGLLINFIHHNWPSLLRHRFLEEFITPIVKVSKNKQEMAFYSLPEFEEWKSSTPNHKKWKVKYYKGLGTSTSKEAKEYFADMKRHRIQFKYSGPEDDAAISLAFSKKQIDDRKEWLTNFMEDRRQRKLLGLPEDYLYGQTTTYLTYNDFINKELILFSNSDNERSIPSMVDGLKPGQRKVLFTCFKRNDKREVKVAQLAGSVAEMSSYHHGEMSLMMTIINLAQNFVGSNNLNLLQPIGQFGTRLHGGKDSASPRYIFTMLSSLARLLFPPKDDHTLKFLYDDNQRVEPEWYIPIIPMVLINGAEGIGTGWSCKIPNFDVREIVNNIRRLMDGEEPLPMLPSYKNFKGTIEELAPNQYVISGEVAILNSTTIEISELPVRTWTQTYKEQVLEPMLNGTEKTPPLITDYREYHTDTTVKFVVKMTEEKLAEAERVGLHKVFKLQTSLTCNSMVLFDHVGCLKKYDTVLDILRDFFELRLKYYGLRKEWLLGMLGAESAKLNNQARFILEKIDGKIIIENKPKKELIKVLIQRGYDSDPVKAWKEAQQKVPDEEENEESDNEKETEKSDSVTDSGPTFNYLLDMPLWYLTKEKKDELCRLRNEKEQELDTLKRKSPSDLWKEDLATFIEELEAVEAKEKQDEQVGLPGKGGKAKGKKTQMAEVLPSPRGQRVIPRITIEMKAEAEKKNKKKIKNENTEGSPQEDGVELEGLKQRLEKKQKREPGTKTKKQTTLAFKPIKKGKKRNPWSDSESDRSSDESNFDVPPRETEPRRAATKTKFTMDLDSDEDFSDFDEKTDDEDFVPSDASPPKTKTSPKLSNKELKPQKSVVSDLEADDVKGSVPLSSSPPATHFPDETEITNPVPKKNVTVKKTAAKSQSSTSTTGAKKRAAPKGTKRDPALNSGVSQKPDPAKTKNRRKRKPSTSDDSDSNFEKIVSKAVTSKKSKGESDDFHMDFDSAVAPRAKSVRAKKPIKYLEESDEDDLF
E. coli DNA gyrase, sequence (P0AES4 whole entry, one chain of several): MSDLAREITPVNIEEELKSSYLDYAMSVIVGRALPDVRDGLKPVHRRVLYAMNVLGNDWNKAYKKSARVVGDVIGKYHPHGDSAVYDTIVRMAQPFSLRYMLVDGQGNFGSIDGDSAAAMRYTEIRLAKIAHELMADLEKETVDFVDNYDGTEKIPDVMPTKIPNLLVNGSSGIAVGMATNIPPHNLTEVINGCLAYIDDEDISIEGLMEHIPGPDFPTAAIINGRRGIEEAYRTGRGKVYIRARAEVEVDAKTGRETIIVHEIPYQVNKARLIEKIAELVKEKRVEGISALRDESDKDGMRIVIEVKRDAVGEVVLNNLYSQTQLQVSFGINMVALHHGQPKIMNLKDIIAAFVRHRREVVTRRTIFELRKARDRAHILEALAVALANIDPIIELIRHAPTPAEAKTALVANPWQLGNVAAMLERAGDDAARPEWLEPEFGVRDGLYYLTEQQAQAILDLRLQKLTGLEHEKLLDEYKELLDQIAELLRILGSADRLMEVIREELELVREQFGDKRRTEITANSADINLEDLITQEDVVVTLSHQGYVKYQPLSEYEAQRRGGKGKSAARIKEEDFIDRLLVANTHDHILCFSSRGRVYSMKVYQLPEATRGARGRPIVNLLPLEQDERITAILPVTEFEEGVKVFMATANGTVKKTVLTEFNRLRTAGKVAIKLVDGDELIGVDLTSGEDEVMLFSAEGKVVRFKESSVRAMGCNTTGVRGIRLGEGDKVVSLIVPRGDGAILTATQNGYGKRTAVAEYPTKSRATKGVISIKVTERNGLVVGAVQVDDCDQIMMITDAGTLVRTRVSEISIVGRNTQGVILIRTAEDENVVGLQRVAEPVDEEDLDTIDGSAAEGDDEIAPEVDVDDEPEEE

As to `CCOc1ccc(-c2nc3cc(-c4nc5cc(N6CCN(C)CC6)ccc5[nH]4)ccc3[nH]2)cc1` [Hoechst 33342], the Tm with duplex DNA (dA60.dT60) worked out at 86.6 °C. Moreover, the MIC in the data set with E. faecalis 29212 lay within 16 to 32 µg/mL (≈ 35.4 to 70.7 µM).

Take `C#CCCCCCCCCCOc1ccc(-c2nc3ccc(-c4nc5ccc(N6CCN(C)CC6)cc5[nH]4)cc3[nH]2)cc1` [DPA 153, 6-(4-methylpiperazin-1-yl)-2′-(4-(undec-10-ynyloxy)phenyl)-1H,3′H-2,5′-bibenzo[d]imidazole]: the melting temperature (Tm) in the data set on duplex DNA (dA60.dT60) worked out at 70.5 °C. This compound also registered an IC50 at 48 h in [1] of more than 10 µM.

On to `C#CCOc1ccc(-c2nc3ccc(-c4nc5ccc(N6CCN(C)CC6)cc5[nH]4)cc3[nH]2)cc1` [DPA 151, 6-(4-methylpiperazin-1-yl)-2′-(4-(prop-2-ynyloxy)phenyl)-1H,3′H-2,5′-bibenzo[d]imidazole], for which the “concentration needed to completely inhibit the activities of E. coli DNA topoisomerase I” value in [2] is given as “approximately 5 μM”. Besides, the “inhibition of human DNA topoisomerase II activities” value in [3] was “partially inhibit”. Besides, the Tm in the data set with duplex DNA (dA60.dT60) is 85.4 °C.

`C#CCOCCCCOc1ccc(-c2nc3ccc(-c4nc5ccc(N6CCN(C)CC6)cc5[nH]4)cc3[nH]2)cc1` [DPA 154, 6-(4-methylpiperazin-1-yl)-2′-(4-(4-(prop-2-ynyloxy)butoxy)phenyl)-1H,3′H-2,5′-bibenzo[d]imidazole]: the Tm with duplex DNA (dA60.dT60) was found to be 85.9 °C.

Consider `CN1CCN(c2ccc3[nH]c(-c4ccc5[nH]c(-c6ccc(O)cc6)nc5c4)nc3c2)CC1` [Hoechst 33258], for which the “concentration needed to completely inhibit the activities of E. coli DNA topoisomerase I” value in data set [2] was “approximately 20 μM”. Further, in [4], the “supercoiled DNA template prevented from relaxation by human DNA topoisomerase I” value is reported as “about 70%”. For the same compound, in data set [3], the “inhibition of human DNA topoisomerase II activities” value was “completely inhibit”. The “inhibition of DNA gyrase's activities” value against E. coli DNA gyrase is “did not inhibit”. In the data set on duplex DNA (dA60.dT60), the Tm stood at 87.1 °C. Besides, the MIC in the data set with S. aureus 33591 and with E. faecalis 29212 was 16 to 32 µg/mL (≈ 37.7 to 75.4 µM) each time.

With `C#CCCCCOc1ccc(-c2nc3ccc(-c4nc5ccc(N6CCN(C)CC6)cc5[nH]4)cc3[nH]2)cc1` [DPA 152, 2′-(4-(hex-5-ynyloxy)phenyl)-6-(4-methylpiperazin-1-yl)-1H,3′H-2,5′-bibenzo[d]imidazole], the Tm in the data set on duplex DNA (dA60.dT60) turned out to be 83.4 °C. Moreover, the “cytotoxicity relative to Hoechst 33242” value in data set [5] is reported as “nearly twice as toxic as Hoechst 33242”.
